# Compound activity as filed in PubChem BioAssay.
# This is a sample that favours compounds with a hit; in the whole collection about 0.89% have one here.
# Xi reactivation: activators of inactive X chromosome reactivation, primary screen, imaging, XiGFP fibroblasts, GFP high-content imaging, set 2. XiGFP mouse fibroblasts, % GFP-positive cells imaging, 3 d; cells co-treated with 5-aza-dC sensitizer; scaled so ellipticine positive control = 100%. activation, % at 7.58 µM. 360,000 tested, 0.055% active. AID 743238, 2013;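 active = mean normalized replicate activation at least 10% and every replicate at or above 10%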
#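 System: 68-5-11 XiGFP fibroblast line | Buffer or medium: DMEM containing 5-aza-dC | Compound: Single point | Times: Compounds 3 days, fix/stain 15 min at room temperature | Benchmarks: Positive control ellipticine, 6 µM final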
# Arrestin-AP2 inh: inhibitors of beta-arrestin/AP2 binding, primary screen, biochemical, GPCR trafficking, flow cytometry; beta-arrestin 1 C-terminal peptide binding to AP2 beta2-adaptin appendage (human); FITC-arrestin peptide / GST-AP2 beads; AP2 beta2 appendage carries R879A mutation; inhibition, % at 10 µM; 340,000 tested, 0.31% active;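 active = inhibition above a set limit, near 3 SD of compounds lacking own fluorescence, cut at about 54% in these data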
#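 Material – AP2 appendage R879A on GSH beads · Buffer or medium – PBS with 0.05% Tween 20 and 0.1% BSA · Probe or stimulus – fluorescein-tagged arrestin peptide at 50 nM final · Incubation – compound with beads 12 min RT, then probe 1 h RT · Detection – high-throughput flow cytometry of beads, ex 488, em 535 nm · Evaluation – percent response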
# V-ATPase pHluor: regulators of yeast V-ATPase proton pumping, primary screen, pHLuorin cytosolic pH fluorescence | S. cerevisiae | response, % at 10 µM | 350,000 tested, 0.37% active; in the data active = response mostly above about 7.3%, no sharp cut-off; inactive = mostly below about 5.4%; note: actives read high
# T cell modulator: modulators of CD8 T cell-vesicle binding, primary screen, mouse 2C CD8+ T cells, flow cytometry. 2C CD8+ T cell-vesicle binding; hits give low values. response (vesicle binding), % at 7 µM. 330,000 tested, 0.068% active. AID 2052, 2009;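 active = response, share of CD8 T cells binding vesicles, and their 90th percentile fluorescence all below set limits, cut at about 80% in these data, passing the limit was not always enough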;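 note: values below 100% mean blocked vesicle binding to the CD8+ T cells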
#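 Incubation: binding step 1.5 h, 37 °C, antibody labelling 20 min, ice; system: murine 2C transgenic CD8+ T lymphocytes; technique: cytometric PE anti-B7-1 and Alexa647 anti-CD8 signals after 1% paraformaldehyde fixation; also added: QL9-charged Drosophila Ld/ICAM-1/B7-1 vesicles; control set: naked versus QL9-loaded vesicles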
# MIN6 prolif: inducers of MIN6 beta-cell proliferation, primary screen, ATP luminescence, uHTS. proliferation, % at 10 µM. AID 2380, 2010. MIN6 cells proliferation, ATPlite luminescence, 48 h; cells starved in 0.2% serum; 100% = growth in 10% serum. 330,000 tested, 0.29% active;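 active = compounds whose signal lies at least 3.5 SD above the mean of all wells on their plate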
# NTR1 agonist: agonists of human NTR1, primary screen, imaging, U2OS cells, beta-arrestin-GFP, high content | activation, % at 20 µM | Neurotensin receptor type 1 (Homo sapiens), P30989 | AID 493036, 2011 | 330,000 tested, 0.17% active | NTR1-U2OS beta-arrestin-GFP spot imaging, agonist mode;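 active = activation at or above 40% of the spot to cytoplasm intensity ratio, with at least 20 cells analyzed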
# Target sequence (P30989 whole entry, looked up): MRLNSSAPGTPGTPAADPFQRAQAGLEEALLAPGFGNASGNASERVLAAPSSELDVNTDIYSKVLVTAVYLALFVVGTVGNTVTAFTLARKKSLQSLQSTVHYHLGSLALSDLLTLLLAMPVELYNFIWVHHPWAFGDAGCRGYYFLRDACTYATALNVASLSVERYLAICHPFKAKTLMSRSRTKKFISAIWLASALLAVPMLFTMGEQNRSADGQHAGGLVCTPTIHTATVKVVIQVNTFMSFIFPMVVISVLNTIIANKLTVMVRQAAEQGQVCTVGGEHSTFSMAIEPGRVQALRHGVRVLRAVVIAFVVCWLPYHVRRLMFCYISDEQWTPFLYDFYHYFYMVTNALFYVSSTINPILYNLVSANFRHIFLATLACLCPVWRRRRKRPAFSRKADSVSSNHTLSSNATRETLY
# VATPase regulator: yeast V-ATPase proton pumping modulators, confirmation, S. cerevisiae, pH-sensitive GFP, second cherry-pick; 980 tested, 2% active; shares compounds with V-ATPase pHluor; S. cerevisiae pHLuorin cytosolic pH, V-ATPase proton transport; response, % at 10 µM; in the data active = response above about 24%
# Hits are given with their value; n = inactive; x = not tested or not shown.
SMILES,Xi reactivation,Arrestin-AP2 inh,V-ATPase pHluor,T cell modulator,MIN6 prolif,NTR1 agonist,VATPase regulator
Cc1csc2c(SCC(=O)NNC(=O)C(Cl)Cl)ncnc12,n,n,12,n,n,n,n
O=C(c1cccnc1)N1C[C@H]2[C@@H](c3ccccc31)[C@@H](CO)N2Cc1ccc2c(c1)OCO2,n,x,x,x,x,x,x
Cc1ccc(C)c(NC(=S)N/N=C/C(C)c2ccccc2)c1 (centres undefined),n,n,15,n,n,n,n
CC(C)c1ccc(N(CC(=O)NC2CCCC2)C(=O)CCC(=O)Nc2ccccn2)cc1,n,n,15,n,n,n,n
CNC[C@@H]1Oc2ccc(NC(=O)Nc3ccccc3)cc2CC(=O)N([C@H](C)CO)C[C@H]1C,n,x,x,x,x,x,x
Cc1ccc(C(=O)NNC(=O)c2ccco2)cc1,n,n,17,n,n,n,n
CC(C)NC(=O)NCC[C@@H]1CC[C@H](NC(=O)Nc2ccccc2)[C@H](CO)O1,n,x,x,x,x,x,x
Cc1sc(NC(=O)Cc2ccc3c(c2)OCO3)nc1-c1ccc2c(c1)CCN2C(=O)c1ccc(F)cc1,x,n,11,n,n,n,n
Cc1cc(C(=O)Nc2ccc(N3CCOCC3)cc2)c2ccccc2n1,x,n,n,n,n,n,x
CCOC(=O)C1=C(C)NC(C)=C(C(=O)OCC)C1C(=O)OCC(=O)N1CCc2ccccc2C1,x,n,12,n,n,n,n
O=C(C[C@@H]1C[C@H]2c3cc(NC(=O)NC4CCCCC4)ccc3O[C@H]2[C@H](CO)O1)NCc1ccccc1,n,x,x,x,x,x,x
C[C@@H]1CN([C@@H](C)CO)C(=O)c2cc(-c3ccccc3)cnc2O[C@@H]1CN(C)Cc1ccccc1,n,x,x,x,x,x,x
CN(C(=O)c1cccc(NC(=O)Cc2ccc(NC(=O)C3CCN(C(=O)CCc4ccccc4)CC3)cc2)c1)C1CCCCC1,n,n,7.7,x,x,x,n
CN1CCc2c(sc(N)c2C(=O)O)C1,n,n,9.6,n,n,n,n
CCC(=O)Nc1c(C#N)c2nc3ccccc3nc2n1-c1ccccc1C,x,n,n,n,n,n,x
CC[n+]1c(C)sc2c3ccsc3ccc21,n,n,n,n,n,n,x
NS(=O)(=O)c1ccc(N/N=C/c2ccc(O)cc2O)c([N+](=O)[O-])c1,n,n,n,n,n,n,x
COc1cc(NC(=O)n2ncc3cc(Cl)ccc32)cc(OC)c1,n,n,n,n,n,n,x
COc1ccc(C2=NS(=O)(=O)N(C)C(C(=O)NC3CCCCC3)=C2)cc1,n,n,11,n,n,n,n
CC(C)C(=O)Nc1ccc2c(c1)C(=O)N(C)[C@H]1CC[C@H](CC(=O)Nc3ccccc3F)O[C@@H]1CO2,n,x,x,x,x,x,x
CCOc1ccc(NS(=O)(=O)c2ccc(NS(C)(=O)=O)cc2)cc1,x,n,n,n,n,n,x
O=C(N[C@H]1CC[C@H](CCNC(=O)C2CCCC2)O[C@@H]1CO)c1ccccn1,n,x,x,x,x,x,x
Cn1cnc(S(=O)(=O)N[C@H]2C=C[C@H](CC(=O)NCC3CCCCC3)O[C@H]2CO)c1,n,x,x,x,x,x,x
CN1CCN(S(=O)(=O)c2cccc(C#N)c2)C(c2ccccc2)C1 (centres undefined),n,n,12,x,n,n,n
Cc1oc(C(C)(C)C)cc1C(=O)Nc1cccc(/C=C\C(=O)O)c1,n,n,14,n,n,n,n
